Experimental data: ChEMBL document CHEMBL2169742, “Design, synthesis, and biological evaluation of novel transrepression-selective liver X receptor (LXR) ligands with 5,11-dihydro-5-methyl-11-methylene-6H-dibenz[b,e]azepin-6-one skeleton” (J Med Chem, 2012)
Calls of active or inactive are those of the source. No cut-off for these calls is given here.

What was measured:
[1] = molecular target: T1, Bile acid receptor (Homo sapiens) (UniProt Q96RI1); assay: Antagonist activity at human Gal4-fused FXR assessed as inhibition of chenodeoxycholic acid-induced luciferase activity at 0.03 to 10 uM by reporter gene assay; type: functional
T1 sequence (whole entry): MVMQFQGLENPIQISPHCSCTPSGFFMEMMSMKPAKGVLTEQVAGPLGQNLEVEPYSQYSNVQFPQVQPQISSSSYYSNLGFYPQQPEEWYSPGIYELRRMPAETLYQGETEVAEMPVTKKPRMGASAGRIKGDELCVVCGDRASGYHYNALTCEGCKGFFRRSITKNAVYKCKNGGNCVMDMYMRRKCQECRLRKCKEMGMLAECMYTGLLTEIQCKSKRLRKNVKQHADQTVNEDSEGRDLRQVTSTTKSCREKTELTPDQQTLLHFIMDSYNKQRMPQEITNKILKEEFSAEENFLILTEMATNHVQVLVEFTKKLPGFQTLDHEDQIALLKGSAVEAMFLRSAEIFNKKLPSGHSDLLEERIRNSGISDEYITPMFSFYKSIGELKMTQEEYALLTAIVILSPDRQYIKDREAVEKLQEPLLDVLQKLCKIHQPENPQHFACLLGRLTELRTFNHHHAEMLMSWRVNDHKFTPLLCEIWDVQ

[2] = Transrepressional activity at LXR in C57BL/6J mouse peritoneal macrophages assessed as inhibition of LPS-induced IL-6 mRNA expression at 10 uM incubated for 6 hr prior to LPS-challenge measured after 18 hrs by RT-PCR analysis
Summary of the method: (§1)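 Thioglycollate-elicited peritoneal macrophages (wild-type C57BL/6J or LXRα-null, 8–10 weeks) were plated at 4 × 10⁶/well and pretreated with compound 6 h before LPS 100 ng/mL. Cells were harvested after 18 h. il-6 and il-1β mRNA were measured by real-time quantitative PCR, normalized to GAPDH.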

[3] = molecular target: T2, Retinoic acid receptor RXR-alpha (Homo sapiens) (UniProt P19793); assay: Agonist activity at human Gal4-fused RXRalpha assessed as luciferase activity at 0.1 to 10 uM by reporter gene assay; type: functional
T2 sequence (whole entry): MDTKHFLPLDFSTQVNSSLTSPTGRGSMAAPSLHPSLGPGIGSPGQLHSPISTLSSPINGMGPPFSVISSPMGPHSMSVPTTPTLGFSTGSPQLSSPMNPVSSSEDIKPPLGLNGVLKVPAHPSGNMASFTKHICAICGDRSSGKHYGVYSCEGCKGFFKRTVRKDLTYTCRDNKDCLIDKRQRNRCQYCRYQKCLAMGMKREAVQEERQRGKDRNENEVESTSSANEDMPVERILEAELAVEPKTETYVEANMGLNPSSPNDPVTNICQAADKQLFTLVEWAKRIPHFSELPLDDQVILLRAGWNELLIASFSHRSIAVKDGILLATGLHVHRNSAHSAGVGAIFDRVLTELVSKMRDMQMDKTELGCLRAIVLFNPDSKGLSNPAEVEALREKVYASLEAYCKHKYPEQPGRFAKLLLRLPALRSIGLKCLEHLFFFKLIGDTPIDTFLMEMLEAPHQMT

[4] = molecular target: T3, Oxysterols receptor LXR-alpha (Homo sapiens, UniProt Q13133); assay: Transactivational agonist activity at human LXRalpha transfected in HEK293 cells expressing CMX-Gal4N assessed as luciferase activity at 30 uM after 16 hrs by reporter gene assay; type: cell-based; conditions: hek293, 16 h
T3 sequence (Q13133 whole entry): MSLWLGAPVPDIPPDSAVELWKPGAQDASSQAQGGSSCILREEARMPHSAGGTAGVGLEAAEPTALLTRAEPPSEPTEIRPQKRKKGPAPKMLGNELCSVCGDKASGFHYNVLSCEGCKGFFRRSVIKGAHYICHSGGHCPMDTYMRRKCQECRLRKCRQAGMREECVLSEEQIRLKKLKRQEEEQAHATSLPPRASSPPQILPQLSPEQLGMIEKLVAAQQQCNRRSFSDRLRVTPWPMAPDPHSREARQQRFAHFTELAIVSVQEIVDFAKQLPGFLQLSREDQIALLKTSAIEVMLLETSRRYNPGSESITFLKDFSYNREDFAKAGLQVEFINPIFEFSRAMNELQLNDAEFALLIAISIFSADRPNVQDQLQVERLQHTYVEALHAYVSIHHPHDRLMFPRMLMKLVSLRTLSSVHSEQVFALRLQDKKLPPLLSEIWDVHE

[5] = molecular target: T4, Peroxisome proliferator-activated receptor gamma (Homo sapiens) (UniProt P37231); assay: Antagonist activity at human Gal4-fused PPARgamma assessed as inhibition of ciglitazone-induced luciferase activity at 0.1 to 10 uM by reporter gene assay; type: functional
T4 sequence (whole entry): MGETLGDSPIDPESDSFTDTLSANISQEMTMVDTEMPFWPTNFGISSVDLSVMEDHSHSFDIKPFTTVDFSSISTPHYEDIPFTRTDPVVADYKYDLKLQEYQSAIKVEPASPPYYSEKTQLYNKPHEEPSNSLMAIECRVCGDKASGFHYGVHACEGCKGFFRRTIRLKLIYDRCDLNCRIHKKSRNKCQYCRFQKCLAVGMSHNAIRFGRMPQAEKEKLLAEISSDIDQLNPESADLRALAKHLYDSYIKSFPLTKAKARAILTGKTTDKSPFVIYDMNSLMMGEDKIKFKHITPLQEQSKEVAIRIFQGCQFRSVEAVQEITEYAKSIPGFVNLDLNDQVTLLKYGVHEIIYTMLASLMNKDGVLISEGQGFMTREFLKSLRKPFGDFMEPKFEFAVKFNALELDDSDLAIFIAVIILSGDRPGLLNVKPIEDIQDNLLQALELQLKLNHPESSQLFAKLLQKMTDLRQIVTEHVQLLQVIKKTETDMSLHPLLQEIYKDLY

[6] = molecular target: T4, Peroxisome proliferator-activated receptor gamma (Homo sapiens); assay: Agonist activity at human Gal4-fused PPARgamma assessed as luciferase activity at 10 uM by reporter gene assay relative to control; type: functional
[7] = test system: Peritoneal macrophage cell; assay: Inhibition of LPS-induced IL-6 mRNA expression in LXRalpha-deficient C57BL/6J mouse peritoneal macrophages at 10 uM incubated for 6 hrs prior to LPS-challenge measured after 18 hrs by RT-PCR analysis; type: functional, cell-based; summary of the method: as §1
[8] = molecular target: T2, Retinoic acid receptor RXR-alpha (Homo sapiens); assay: Antagonist activity at human Gal4-fused RXRalpha assessed as inhibition of SR11215-induced luciferase activity at 0.1 to 10 uM by reporter gene assay; type: functional
[9] = molecular target: T5, Oxysterols receptor LXR-alpha (Homo sapiens) (UniProt Q13133); assay: Transactivational antagonist activity at human LXRalpha transfected in HEK293 cells coexpressing CMX-Gal4N-SMRT assessed as SMRT recruitment after 16 hrs by reporter gene assay; type: functional, cell-based
T5 sequence (whole entry): T3 sequence (Q13133 whole entry)
Summary of the method: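 Mammalian two-hybrid in HEK293 cells by calcium phosphate cotransfection: CMX-VP16N-hLXRα, Gal4N-fused SRC1, DRIP205, NCoR or SMRT (15 ng), tk-MH100×4-luc (50 ng) and CMX-β-gal (10 ng). Compound or DMSO added 8 h after transfection for 16 h. Luciferase was normalized to β-galactosidase, in triplicate.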

Q: Which inhibition [1] does the source give for `C=C1c2ccccc2C(=O)N(C)c2ccc(CC)cc21` here?
A: inactive

Q: And the inhibition [2]?
A: Active

Q: What about the Activity [3] of the same compound?
A: inactive

Q: And the Activity [4]?
A: Not Active

Q: And the inhibition [5]?
A: inactive

Q: What about the Activity [6] of the same compound?
A: 20%

Q: What about the inhibition [7] of the same compound?
A: inactive

Q: What about the inhibition [8] of the same compound?
A: inactive

Q: What about the Activity [9] of the same compound?
A: Dose-dependent effect
